According to ChEMBL document CHEMBL3259728, “Design, synthesis and biological evaluation of some novel substituted quinazolines as antitumor agents” (2014):

What was measured:
Assay type in all cases: functional
[1] = tested on: U-251; test: Growth inhibition of human U251 cells assessed as cell growth at 10^-4 M after 48 hrs by SRB assay; details: U-251, 48 h, read-out: Activity
[2] = Growth inhibition of human HCT15 cells assessed as cell growth at 10^-4 M after 48 hrs by SRB assay; details: HCT-15, 48 h, read-out: Activity
[3] = tested on: MDA-MB-231; test: Growth inhibition of human MDA-MB-231 cells assessed as cell growth at 10^-5 M after 48 hrs by SRB assay; details: MDA-MB-231, 48 h, read-out: Activity
[4] = tested on: CAKI-1; test: Growth inhibition of human CAKI-1 cells assessed as cell growth at 10^-5 M after 48 hrs by SRB assay; details: CAKI-1, 48 h, read-out: Activity
How it was run: (§1)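 Five-dose NCI panel protocol. Each dose (10^-4 to 10^-8 M, 10-fold steps) was given as 48 h continuous exposure, and protein was measured by SRB staining. Percentage growth at each level is [(Ti−Tz)/(C−Tz)]×100, where Tz is time-zero absorbance and C is untreated control.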

[5] = tested on: HT-29; test: Growth inhibition of human HT-29 cells assessed as cell growth at 10^-5 M after 48 hrs by SRB assay; details: HT-29, 48 h, read-out: Activity
[6] = tested on: NCI-H460; test: Growth inhibition of human NCI-H460 cells assessed as cell growth at 10^-5 M after 48 hrs by SRB assay; details: NCI-H460, 48 h, read-out: Activity
[7] = tested on: SR; test: Growth inhibition of human SR cells assessed as cell growth at 10^-5 M after 48 hrs by SRB assay; details: read-out: Activity
[8] = tested on: ACHN; test: Growth inhibition of human ACHN cells assessed as cell growth at 10^-6 M after 48 hrs by SRB assay; details: read-out: Activity; how it was run: as §1
[9] = Growth inhibition of human NCI-ADR-RES cells assessed as cell growth at 10^-6 M after 48 hrs by SRB assay; details: read-out: Activity
[10] = Growth inhibition of human OVCAR5 cells assessed as cell growth at 10^-6 M after 48 hrs by SRB assay; details: OVCAR-5, 48 h, read-out: Activity
[11] = tested on: Malme-3M; test: Growth inhibition of human MALME-3M cells assessed as cell growth at 10^-6 M after 48 hrs by SRB assay; details: read-out: Activity
[12] = tested on: HOP-62; test: Growth inhibition of human HOP62 cells assessed as cell growth at 10^-4 M after 48 hrs by SRB assay; details: HOP-62, 48 h, read-out: Activity
[13] = tested on: SR; test: Growth inhibition of human SR cells assessed as cell growth at 10^-6 M after 48 hrs by SRB assay; details: read-out: Activity
[14] = tested on: PC-3; test: Growth inhibition of human PC3 cells assessed as cell growth at 10^-7 M after 48 hrs by SRB assay; details: PC-3, 48 h, read-out: Activity
[15] = tested on: HT-29; test: Growth inhibition of human HT-29 cells assessed as cell growth at 10^-7 M after 48 hrs by SRB assay; details: HT-29, 48 h, read-out: Activity
[16] = tested on: LOX IMVI; test: Cytotoxicity against human LOXIMVI cells after 48 hrs by SRB assay
How it was run: (§2)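 NCI 60-cell-line panel of human tumour lines from nine cancer types. Continuous 48 h exposure at five 10-fold dilutions from 10^-4 to 10^-8 M, with 5-FU as positive control. SRB protein stain read spectrophotometrically at time zero, untreated control and each concentration. GI50, TGI and LC50 were derived from the [(Ti−Tz)/(C−Tz)]×100 growth relations, and out-of-range values are given as > or < the tested limits.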

[17] = tested on: SNB-19; test: Cytotoxicity against human SNB19 cells after 48 hrs by SRB assay; details: SNB-19, 48 h; how it was run: as §2
[18] = tested on: SF-539; test: Cytotoxicity against human SF539 cells after 48 hrs by SRB assay; details: SF-539, 48 h; how it was run: as §2
[19] = tested on: SF-268; test: Growth inhibition of human SF268 cells assessed as cell growth at 10^-6 M after 48 hrs by SRB assay; details: SF-268, 48 h, read-out: Activity
[20] = tested on: SNB-75; test: Growth inhibition of human SNB75 cells assessed as cell growth at 10^-8 M after 48 hrs by SRB assay; details: SNB-75, 48 h, read-out: Activity
[21] = tested on: CAKI-1; test: Cytotoxicity against human CAKI-1 cells after 48 hrs by SRB assay; details: CAKI-1, 48 h; how it was run: as §2
[22] = tested on: T47D; test: Growth inhibition of human T47D cells assessed as cell growth at 10^-7 M after 48 hrs by SRB assay; details: read-out: Activity
[23] = tested on: SN12C; test: Growth inhibition of human SN12C cells assessed as cell growth at 10^-7 M after 48 hrs by SRB assay; details: read-out: Activity
[24] = Growth inhibition of human OVCAR8 cells assessed as cell growth at 10^-7 M after 48 hrs by SRB assay; details: OVCAR-8, 48 h, read-out: Activity
[25] = tested on: NCI-H322M; test: Growth inhibition of human NCI-H322M cells assessed as cell growth at 10^-7 M after 48 hrs by SRB assay; details: read-out: Activity
[26] = tested on: CCRF-CEM; test: Growth inhibition of human CCRF-CEM cells assessed as cell growth at 10^-7 M after 48 hrs by SRB assay; details: read-out: Activity; how it was run: as §1
[27] = tested on: COLO 205; test: Cytotoxicity against human COLO205 cells after 48 hrs by SRB assay; details: COLO 205, 48 h; how it was run: as §2
[28] = tested on: RPMI-8226; test: Cytotoxicity against human RPMI8226 cells after 48 hrs by SRB assay; details: RPMI-8226, 48 h; how it was run: as §2
[29] = Growth inhibition of human BT549 cells assessed as cell growth at 10^-4 M after 48 hrs by SRB assay; details: BT-549, 48 h, read-out: Activity; how it was run: as §1
[30] = Growth inhibition of human OVCAR3 cells assessed as cell growth at 10^-4 M after 48 hrs by SRB assay; details: OVCAR-3, 48 h, read-out: Activity
[31] = read-out: LC50 (the source's name)
[32] = read-out: pLC50 (the source's name) (converted)

For `Cc1ccc(-c2nc3ccc(Cl)cc3c(=O)n2/N=C/c2ccccc2)cc1`, the growth at 100 µM [1] was 7%, the growth at 100 µM [2] was 69% and the growth at 10 µM [3] was 33%. The growth at 10 µM [4] was 38%, the growth at 10 µM [5] was 69% and the growth at 10 µM [6] was 23%. It also gave a growth at 10 µM [7] of 63%, a growth at 1 µM [8] of 40% and a growth at 1 µM [9] of 89%. For the same compound, the growth at 1 µM [10] was 90%, the growth at 1 µM [11] was 74% and the growth at 100 µM [12] was -64%. The growth at 1 µM [13] was 52%, the growth at 0.1 µM [14] was 90% and the growth at 0.1 µM [15] was 93%. The GI50 ([16]; read-out: GI50) was 70.1 µM, the CC50 [16, 31] was greater than 100 µM and the TGI ([16]; read-out: TGI) was greater than 100 µM. For the same compound, the GI50 ([16]; read-out: pGI50 (converted)) was 70.8 µM, the CC50 [16, 32] was greater than 100 µM and the TGI ([16]; read-out: pTGI) was greater than 100 µM. The GI50 ([17]; read-out: GI50) was 5 µM, the CC50 [17, 31] was greater than 100 µM and the TGI ([17]; read-out: TGI) was greater than 100 µM. For the same compound, the GI50 ([17]; read-out: pGI50 (converted)) was 5.01 µM, the CC50 [17, 32] was greater than 100 µM and the TGI ([17]; read-out: pTGI) was greater than 100 µM. It also gave a GI50 ([18]; read-out: GI50) greater than 100 µM, a CC50 [18, 31] greater than 100 µM and a TGI ([18]; read-out: TGI) greater than 100 µM. It also gave a GI50 ([18]; read-out: pGI50 (converted)) greater than 100 µM, a CC50 [18, 32] greater than 100 µM and a TGI ([18]; read-out: pTGI) greater than 100 µM. It also gave a growth at 1 µM [19] of 90%, a growth at 0.01 µM [20] of 87% and a GI50 ([21]; read-out: GI50) of 4.82 µM. For the same compound, the CC50 [21, 31] was greater than 100 µM, the TGI ([21]; read-out: TGI) was greater than 100 µM and the GI50 ([21]; read-out: pGI50 (converted)) was 4.79 µM. For the same compound, the CC50 [21, 32] was greater than 100 µM, the TGI ([21]; read-out: pTGI) was greater than 100 µM and the growth at 0.1 µM [22] was 88%. It also gave a growth at 0.1 µM [23] of 92%, a growth at 0.1 µM [24] of 100% and a growth at 0.1 µM [25] of 76%. It also gave a growth at 0.1 µM [26] of 97%, a GI50 ([27]; read-out: GI50) of 9 µM and an LC50 (concentration killing 50% of cells) ([27]; read-out: LC50) greater than 100 µM. It also gave a TGI ([27]; read-out: TGI) greater than 100 µM, a GI50 ([27]; read-out: pGI50 (converted)) of 8.91 µM and an LC50 (concentration killing 50% of cells) ([27]; read-out: pLC50 (converted)) greater than 100 µM. The TGI ([27]; read-out: pTGI) was greater than 100 µM, the GI50 ([28]; read-out: GI50) was greater than 100 µM and the CC50 [28, 31] was greater than 100 µM. It also gave a TGI ([28]; read-out: TGI) greater than 100 µM, a GI50 ([28]; read-out: pGI50 (converted)) greater than 100 µM and a CC50 [28, 32] greater than 100 µM. The TGI ([28]; read-out: pTGI) was greater than 100 µM, the growth at 100 µM [29] was 72% and the growth at 100 µM [30] was 15%.
